From ChEMBL document CHEMBL1140383, “Synthesis of 5-nitro-2-furancarbohydrazides and their cis-diamminedichloroplatinum complexes as bitopic and irreversible human thioredoxin reductase inhibitors” (J Med Chem, 2005) come the findings set out here.

Experiment [1] deals with T1, Glutathione reductase, mitochondrial (Homo sapiens, UniProt P00390).
T1 sequence (P00390 whole entry): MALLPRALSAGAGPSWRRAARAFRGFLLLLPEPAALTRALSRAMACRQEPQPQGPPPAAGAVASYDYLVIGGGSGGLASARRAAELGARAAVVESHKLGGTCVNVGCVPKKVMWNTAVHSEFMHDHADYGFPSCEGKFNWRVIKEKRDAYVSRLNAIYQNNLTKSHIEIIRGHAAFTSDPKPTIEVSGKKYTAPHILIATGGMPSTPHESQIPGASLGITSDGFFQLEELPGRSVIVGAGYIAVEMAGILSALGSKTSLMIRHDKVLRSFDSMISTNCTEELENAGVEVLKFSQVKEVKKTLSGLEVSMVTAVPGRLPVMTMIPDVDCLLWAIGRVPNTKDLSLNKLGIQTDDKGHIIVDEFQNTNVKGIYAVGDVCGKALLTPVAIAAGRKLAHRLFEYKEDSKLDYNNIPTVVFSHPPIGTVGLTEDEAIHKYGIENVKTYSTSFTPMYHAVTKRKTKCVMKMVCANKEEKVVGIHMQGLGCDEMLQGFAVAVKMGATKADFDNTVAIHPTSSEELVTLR
Kind of experiment: Inhibitory concentration against human glutathione reductase.

In experiment [2] the target is T2, Thioredoxin reductase (Homo sapiens, UniProt Q16881+Q9NNW7+Q86VQ6). Kind of experiment: Inhibitory concentration against wild type human thioredoxin reductase (5 nM) pre-incubated for 10 min at 25 degree C in buffer in the presence of 200 uM NADPH. The format is protein assay. The gist of the method:
(§1)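 Placental wt-hTrxR (5 nM) preincubated 10 min at 25 °C with 200 μM NADPH and inhibitor (from 10 mM DMF stock) in 100 mM potassium phosphate, 2 mM EDTA, pH 7.4. Started with 3 mM DTNB; TNB formation read at 412 nm. DMF controls. IC50 from dose–response curves, mean of at least three determinations.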

Experiment [3] addresses T2, Thioredoxin reductase. Kind of experiment: Inhibitory concentration (25 uM) against human thioredoxin reductase. The class given is protein assay. The gist of the method:
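Placental hTrxR screen in 100 mM sodium phosphate, 2 mM EDTA, pH 7.0. Mix held 500 μM NADPH, 200 μM DTNBA and 25 μM inhibitor. Reaction started with native enzyme. Thionitrobenzamide formation read at 416 nm over time, with and without inhibitor.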

Experiment [4] deals with T2, Thioredoxin reductase. Kind of experiment: Inhibitory concentration against wild type mutant human thioredoxin reductase (hTrxRdelta-16) pre-incubated for 10 min at 25 degree C in buffer in the presence of 200 uM NADPH. The format is protein assay. In outline:
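Truncated recombinant hTrxRΔ-16 preincubated 10 min at 25 °C with 200 μM NADPH and inhibitor in potassium phosphate/EDTA buffer, pH 7.4. Reaction started with 3 mM DTNB; TNB formation read at 412 nm. DMF controls. IC50 from dose–response curves.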

Experiment [5] concerns the target T2, Thioredoxin reductase. In words: Inhibitory concentration against wild type human thioredoxin reductase. The class given is protein assay. The gist of the method: as §1
Experiment [6] addresses T2, Thioredoxin reductase. In words: Inhibitory concentration against wild type human thioredoxin reductase (30 nM) pre-incubated for 10 min at 25 degree C in phosphate buffer in the presence of 100 uM NADPH. The class given is protein assay. In outline: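 Placental wt-hTrxR (30 nM) preincubated 10 min at 25 °C with 100 μM NADPH and inhibitor (from 10 mM DMF stock) in 100 mM potassium phosphate, 2 mM EDTA, pH 7.4. Started with 20 μM hTrxC72S; NADPH oxidation read at 340 nm. DMF controls. IC50 from dose–response curves, mean of at least three determinations.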

The subject of experiment [7] is MCF7. In words: Inhibitory concentration against MCF-7 cell line. The class given is functional, cell-based, Homo sapiens. The gist of the method:
(§2)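 Human tumour lines grown in DMEM at 37 °C under 5% CO2, seeded in 96-well plates. Dosed next day in quadruplicate with 1:2 serial dilutions, 50 to 0.8 μg/mL; platinum complexes from DMF stock, cisplatin in water. After 96 h cells fixed in 3% formaldehyde and stained with 1% crystal violet, absorbance at 595 nm. For MCF-7 the dye was eluted with ethanol/1% acetic acid before reading. IC50 from fitted dose–response curves.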

The test system of experiment [8] is Calu-6. In words: Inhibitory concentration against Calu-6 cell line. The class given is functional, cell-based, Homo sapiens. The gist of the method: as §2
Experiment [9] concerns SK-MEL-25. In words: Inhibitory concentration against SK-MEL-25 cell line. The class given is functional, cell-based, Homo sapiens. In outline:
as §2

For experiment [10], the target named is T2, Thioredoxin reductase. In words: Inhibitory concentration against wild type mutant human thioredoxin reductase (Sec498Cys) (100 nM) pre-incubated for 10 min at 25 degree C in buffer in the presence of 200 uM NADPH. The class given is protein assay. In outline: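 Recombinant hTrxR Sec498Cys (100 nM) preincubated 10 min at 25 °C with 200 μM NADPH and inhibitor in potassium phosphate/EDTA buffer, pH 7.4. Started with 3 mM DTNB; absorbance read at 412 nm. DMF controls. IC50 from dose–response curves, mean of at least three determinations.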

Experiment [11] concerns the target T2, Thioredoxin reductase. Kind of experiment: Inhibitory concentration against wild type mutant human thioredoxin reductase (Sec498Cys) (1.3 uM) pre-incubated for 10 min at 25 degree C in buffer in the presence of 100 uM NADPH. The format is protein assay. In outline: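 Recombinant hTrxR Sec498Cys (1.3 μM) preincubated 10 min at 25 °C with 100 μM NADPH and inhibitor in potassium phosphate/EDTA buffer, pH 7.4. Reaction started with 20 μM hTrxC72S; NADPH oxidation read at 340 nm. DMF controls. IC50 from dose–response curves, at least three determinations.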

The subject of experiment [12] is MCF7. Kind of experiment: Ratio of inhibition by compound against MCF-7 cell line to inhibition by cisPt against MCF-7 cell line. The class given is functional, cell-based. The note with it: Homo sapiens. The gist of the method: (§3)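 Cytotoxicity in DMEM at 37 °C, 5% CO2, quadruplicate 1:2 dilutions (50 to 0.8 μg/mL), 96 h, crystal violet read at 595 nm. Value is the ratio of the complex IC50 to the cisplatin IC50 measured on the same line.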

Experiment [13] has as its system Calu-6. In words: Ratio of inhibition by compound against Calu-6 cell line to inhibition by cisPt against Calu-6 cell line. The format is functional, cell-based. The note with it: Homo sapiens. The gist of the method: as §3
Experiment [14] concerns SK-MEL-25. In words: Ratio of inhibition by compound against SK-MEL-25 cell line to inhibition by cisPt against SK-MEL-25 cell line. The format is functional, cell-based. The note with it: Homo sapiens. In outline: as §3
Experiment [15] deals with T2, Thioredoxin reductase. In words: Inhibitory concentration against human thioredoxin reductase. The class given is protein assay. In outline:
(§4)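 Human TrxR purified from placenta, 5 nM in the DTNB assay or 30 nM in the Trx assay. Enzyme was preincubated 10 min at 25 °C in 100 mM potassium phosphate, 2 mM EDTA, pH 7.4, with NADPH and inhibitor (DMF stock; DMF controls). DTNB assay: 200 μM NADPH, started with 3 mM DTNB, A412. Trx assay: 100 μM NADPH, started with 20 μM hTrxC72S, A340. IC50 from dose–response curves, ≥3 determinations.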

Experiment [16] has as its target T2, Thioredoxin reductase. Kind of experiment: Inhibitory concentration agains human thioredoxin reductase. The format is protein assay. The gist of the method: as §4

A word on the IC50: it is the concentration that gives 50% inhibition. Turning to `O=C(Cc1ccc2ccccc2c1)NNC(=O)c1ccc([N+](=O)[O-])o1`, the IC50 in experiment [1] was 4.1 µM; in experiment [2], 18 µM; in experiment [3], 16 µM; in experiment [4], 215 µM.

Broadly, the Ki is the equilibrium dissociation constant of an inhibitor or competing ligand from its target. In experiment [5], “2-(2-Amino-ethylamino)-N-(7-{2-[N'-(5-nitro-furan-2-carbonyl)-hydrazino]-2-oxo-ethyl}-naphthalen-2-yl)-acetamide; compound with GENERIC INORGANIC NEUTRAL COMPONENT [listing 1 of 2 here]” had a Ki of 0.275 µM. Moreover, the IC50 in experiment [2] came out at 0.11 µM; in [6] it was 0.12 µM; in [4], 145 µM; in experiment [7], 53.1 µM; in experiment [8], 27.6 µM; in [9], 15.1 µM. Besides, the IC50 in experiment [10] came out at 130 µM; in experiment [11] it was 38 µM.

With “2-(2-Amino-ethylamino)-N-(7-{2-[N'-(5-nitro-furan-2-carbonyl)-hydrazino]-2-oxo-ethyl}-naphthalen-2-yl)-acetamide; compound with GENERIC INORGANIC NEUTRAL COMPONENT [listing 2 of 2 here]”, the Ratio in [12] was determined as 0.8; in experiment [13] it was 15.3; in experiment [14], 3.

The compound `O=C1C=CC(=Nc2cc(Cl)c(O)c(Cl)c2)C=C1` [DICHLOROPHENOL INDOPHENOL] yielded an IC50 in experiment [15] of 25 µM.

Turning to `O=C1C=CC(=O)c2c(O)ccc(O)c21` [NAPHTHAZALIN], the IC50 in experiment [16] worked out at 20 µM.
